Measured values taken from ChEMBL document CHEMBL2062388, “Integrated virtual screening for the identification of novel and selective peroxisome proliferator-activated receptor (PPAR) scaffolds” (J Med Chem, 2012).
Activity calls are given as the source filed them. No cut-off for these calls is given here.

Columns and labels:
[1] = Octanol-water partition coefficient, log P of the compound; type: physicochemical
[2] = molecular target: T1, Peroxisome proliferator-activated receptor gamma (Homo sapiens) (UniProt P37231); test: Binding affinity to PPARgamma LBD at >= 100 uM by fluorescence polarization based competitive binding assay
T1 sequence (whole entry): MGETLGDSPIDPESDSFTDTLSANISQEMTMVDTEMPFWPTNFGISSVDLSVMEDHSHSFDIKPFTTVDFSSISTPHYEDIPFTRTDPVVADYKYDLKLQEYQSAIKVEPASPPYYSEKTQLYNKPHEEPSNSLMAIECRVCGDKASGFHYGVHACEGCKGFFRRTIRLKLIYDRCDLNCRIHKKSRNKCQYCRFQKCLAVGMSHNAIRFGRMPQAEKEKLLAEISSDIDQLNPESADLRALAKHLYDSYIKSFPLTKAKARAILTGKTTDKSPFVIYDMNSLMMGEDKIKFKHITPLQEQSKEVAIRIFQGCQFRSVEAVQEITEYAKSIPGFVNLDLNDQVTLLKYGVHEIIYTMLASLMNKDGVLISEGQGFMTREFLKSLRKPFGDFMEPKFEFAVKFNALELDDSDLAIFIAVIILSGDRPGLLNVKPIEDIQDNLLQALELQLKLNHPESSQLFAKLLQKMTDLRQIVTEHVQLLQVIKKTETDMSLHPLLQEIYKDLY

[3] = molecular target: T1, Peroxisome proliferator-activated receptor gamma (Homo sapiens); test: Displacement of pan-PPAR fluormone from PPARgamma LBD at >= 100 uM by TR-FRET based LanthaScreen assay
[4] = molecular target: T2, Peroxisome proliferator-activated receptor alpha (Homo sapiens) (UniProt Q07869); test: Displacement of pan-PPAR fluormone from PPARalpha LBD at >= 100 uM by TR-FRET based LanthaScreen assay
T2 sequence (whole entry): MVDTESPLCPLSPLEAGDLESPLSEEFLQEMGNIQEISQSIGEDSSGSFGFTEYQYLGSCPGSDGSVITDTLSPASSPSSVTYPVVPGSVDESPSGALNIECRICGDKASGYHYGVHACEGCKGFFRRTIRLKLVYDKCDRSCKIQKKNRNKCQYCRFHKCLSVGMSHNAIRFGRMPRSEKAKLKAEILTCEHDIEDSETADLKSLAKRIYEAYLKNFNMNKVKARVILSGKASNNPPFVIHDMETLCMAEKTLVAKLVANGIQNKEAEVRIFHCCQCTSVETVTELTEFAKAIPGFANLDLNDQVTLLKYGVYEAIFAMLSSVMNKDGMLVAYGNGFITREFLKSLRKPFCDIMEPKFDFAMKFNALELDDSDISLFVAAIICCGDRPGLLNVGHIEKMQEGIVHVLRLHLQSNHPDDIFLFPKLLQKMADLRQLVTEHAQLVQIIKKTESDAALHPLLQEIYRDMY

[5] = molecular target: T3, Peroxisome proliferator-activated receptor alpha (Homo sapiens, UniProt Q07869); test: Displacement of pan-PPAR fluormone from PPARalpha LBD by TR-FRET based LanthaScreen assay
T3 sequence (Q07869 whole entry): T2 sequence (whole entry)

[6] = molecular target: T4, Peroxisome proliferator-activated receptor gamma (Homo sapiens, UniProt P37231); test: Binding affinity to PPARgamma LBD by fluorescence polarization based competitive binding assay
T4 sequence (P37231 whole entry): T1 sequence (whole entry)

[7] = molecular target: T5, Peroxisome proliferator-activated receptor delta (Homo sapiens, UniProt Q03181); test: Displacement of pan-PPAR fluormone from PPARdelta LBD by TR-FRET based LanthaScreen assay
T5 sequence (Q03181 whole entry): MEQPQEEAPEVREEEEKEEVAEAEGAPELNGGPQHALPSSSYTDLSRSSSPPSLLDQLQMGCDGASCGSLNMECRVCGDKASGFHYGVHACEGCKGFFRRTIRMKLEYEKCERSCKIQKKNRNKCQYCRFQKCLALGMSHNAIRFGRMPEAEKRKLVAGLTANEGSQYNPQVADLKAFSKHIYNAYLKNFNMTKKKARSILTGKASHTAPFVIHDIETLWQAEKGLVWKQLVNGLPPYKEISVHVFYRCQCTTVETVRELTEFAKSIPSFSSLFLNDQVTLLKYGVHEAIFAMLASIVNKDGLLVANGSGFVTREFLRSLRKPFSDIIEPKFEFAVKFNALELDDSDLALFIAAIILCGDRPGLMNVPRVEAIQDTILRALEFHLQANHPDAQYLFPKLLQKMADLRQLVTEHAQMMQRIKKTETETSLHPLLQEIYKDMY

[8] = molecular target: T1, Peroxisome proliferator-activated receptor gamma (Homo sapiens); test: Agonist activity at PPARgamma LBD in human 293H DA cells after 16 hrs by TR-FRET activation reporter assay relative to rosiglitazone; type: functional, cell-based
How it was run: (§1)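 GeneBLAzer PPARγ 293H DA cells plated at 30 000 cells/well, exposed to compound (0.1 to 10 000 nM; 0.1% DMSO final) for approximately 16 h. LiveBLAzer-FRET B/G substrate loaded for 2 h, then fluorescence read at 460 and 530 nm. […] EC50 from sigmoidal varying-slope fit. Triplicates, at least two independent experiments.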

[9] = molecular target: T4, Peroxisome proliferator-activated receptor gamma; test: Displacement of pan-PPAR fluormone from PPARgamma LBD by TR-FRET based LanthaScreen assay
[10] = molecular target: PPAR delta/gamma (Homo sapiens) (UniProt P37231+Q03181); test: Selectivity ratio of EC50 for PPARdelta LBD to EC50 for PPARgamma LBD
[11] = molecular target: T1, Peroxisome proliferator-activated receptor gamma (Homo sapiens); test: (§2) Agonist activity at PPARgamma LBD in human 293H DA cells after 16 hrs by TR-FRET activation reporter assay; type: functional, cell-based; how it was run: as §1
[12] = molecular target: T4, Peroxisome proliferator-activated receptor gamma; test: as §2; type: functional, cell-based; how it was run: as §1
Homo sapiens = species on record: Homo sapiens; test: Selectivity ratio of EC50 for PPARalpha LBD to EC50 for PPARgamma LBD

Compound	logP [1]	inhibition [2]	inhibition [3]	inhibition [4]	EC50 ([5]; read-out: EC50)	EC50 [6]	EC50 [7]	Emax [8]	EC50 [9]	Ratio EC50 [10]	Activity [11]	EC50 [12]	EC50 [5]	Ratio EC50 (Homo sapiens)
CN(CCOc1ccc(C[C@H](Nc2ccccc2C(=O)c2ccccc2)C(=O)O)cc1)c1ccccn1	5.23	–	–	–	–	–	–	–	–	–	–	–	–	–
CC(C)(Sc1ccc(CCN(CCCCC2CCCCC2)C(=O)NC2CCCCC2)cc1)C(=O)O [GW7647]	8.02	inactive	inactive	–	–	–	–	–	–	–	–	–	–	–
CN(CCOc1ccc(CC2SC(=O)NC2=O)cc1)c1ccccn1 (stereo unspecified) [ROSIGLITAZONE]	2.62	–	–	inactive	–	–	–	–	–	–	–	–	–	–
Cc1cc(SCc2sc(-c3ccc(C(F)(F)F)c(F)c3)nc2C)ccc1OCC(=O)O	5.95	inactive	inactive	–	920 nM	–	–	–	–	–	–	–	–	–
CCOC(=O)c1sc(N2C(=O)C(O)=C(C(=O)c3cccs3)C2c2ccc(C)o2)nc1C (stereo unspecified)	2.39	–	–	inactive	–	2400 nM	26000 nM	77.5%	2400 nM	10.8	Dose-dependent effect	594 nM	–	–
O=C1NC(=S)NC(=O)C1=Cc1ccc(OCc2ccccc2)c(Cl)c1	3.11	–	–	–	–	325 nM	–	91.6%	215 nM	–	Dose-dependent effect	467 nM	Not Active	–
O=C(Nn1cc([N+](=O)[O-])cn1)c1cccc(COc2ccc(Br)cc2)c1	3.71	–	–	–	11400 nM	5450 nM	21000 nM	68.7%	5450 nM	4	Dose-dependent effect	682 nM	–	2
